Series [1] can be described thus: melting temperature; fluorescence melt of hairpins on a sequencing array, two-state fit, raised by 9.35 °C to match UV melts. To be noted: sodium 0.088 M. Summed up: (§1)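 With Cy3 and quencher oligos annealed, library hairpins on a sequenced MiSeq flow cell were imaged for Cy3 fluorescence in 50 mM Na-HEPES pH 8.0, 25 mM NaCl, in 2.5 °C steps up to 60 °C. Melting temperature and folding enthalpy were derived from bootstrapped two-state fits of signals normalised to pre-quench Cy3 and to control constructs. Four replicates were combined by inverse variance, with fitted temperatures raised by 9.35 °C to match UV melts.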

Series [2] in a line: folding enthalpy; higher = less favourable; fluorescence melt of hairpins on a sequencing array, two-state fit. The settings on record: sodium 0.088 M. The procedure, abridged: as §1

For the sequence GCTACGCGAAAGCATGGC ((.(.((....)).).)), the Tm in series [1] was determined as 37 °C. In addition, in series [2], the folding enthalpy is -19.7 kcal/mol.
Taken in the same sequence, the figures for GCTACGCGAAAGCCTAGC ((((.((....)).)))) were 45.6 °C and -23.3 kcal/mol.
Taken in the same sequence, the figures for GCTACGCGAAAGCGAAGC (((.(((....))).))) were 57.5 °C and -36.7 kcal/mol.
In the same order, the values of GCTACGCGAAAGCGACGC ((..(((....)))..)) are 40.2 °C and -15.1 kcal/mol.
As for GCTACGCGAAAGCGAGC (((.(((....)))))), the Tm in series [1] was determined as 56.5 °C. Moreover, the folding enthalpy in series [2] was -15.8 kcal/mol.
In the case of GCTACGCGAAAGCGGGGC ((..(((....)))..)), the Tm in series [1] was 63.7 °C. Further, the folding enthalpy in series [2] is -20.7 kcal/mol.
Taken in the same sequence, the figures for GCTACGCGAAAGCTAAGC (((..((....))..))) were 38.8 °C and -13.1 kcal/mol.
Consider GCTACGGGAAACCGTGGC ((.((((....)))).)), for which the Tm in series [1] amounted to 56.7 °C. In series [2], the folding enthalpy is -38.2 kcal/mol.
Taken in the same sequence, the figures for GCTACTCGAAAGAGGAGC (((.(((....))).))) were 61.6 °C and -37.4 kcal/mol.
In the same order, the values of GCTAGACGAAAGTCAAGC (((.(((....))).))) are 52.7 °C and -30.4 kcal/mol.
In the same order, the values of GCTAGACGAAAGTCGAGC (((.(((....))).))) are 60.2 °C and -32.9 kcal/mol.
Turning to GCTAGAGGAAACTCCAGC (((.(((....))).))), in series [1], the Tm came to 34.8 °C. Further, in series [2], the folding enthalpy is -22.2 kcal/mol.
Turning to GCTAGCGAAAGCTCAAGC ((((((....)))..))), the Tm in series [1] worked out at 38 °C. Besides, the folding enthalpy in series [2] was -14 kcal/mol.
Taken in the same sequence, the figures for GCTAGCGGAAACACTAGC (((((.(....).))))) were 45.7 °C and -32.2 kcal/mol.
Taken in the same sequence, the figures for GCTAGCGGAAACGTTGGC ((.(.((....)).).)) were 39.6 °C and -24.6 kcal/mol.
With GCTAGGACGAAAGTCAGC (((..(((....)))))), the Tm in series [1] came to 42.7 °C. For the same sequence, the folding enthalpy in series [2] is -16.6 kcal/mol.
In the same order, the values of GCTAGGCGAAAGCAAAGC (((..((....))..))) are 44.3 °C and -19.2 kcal/mol.
In the same order, the values of GCTAGGCGAAAGCCAAGC (((.(((....))).))) are 56.1 °C and -40 kcal/mol.
GCTAGGCGAAAGCTTCGC ((.(.((....)).).)): the Tm in series [1] turned out to be 36.2 °C. Also, in series [2], the folding enthalpy was -13.9 kcal/mol.
As for GCTAGGGGAAACCCTAAC (.(((((....))))).), the Tm in series [1] worked out at 32.1 °C. Besides, the folding enthalpy in series [2] is -13.4 kcal/mol.
Regarding GCTAGTCGAAAGACGAGC (((.(((....))).))), in series [1], the Tm came out at 57.6 °C. The folding enthalpy in series [2] was -35.4 kcal/mol.
Taken in the same sequence, the figures for GCTAGTGAAAACTAGC ((((((....)))))) were 56.9 °C and -36.3 kcal/mol.
In the same order, the values of GCTATACGAAAGTAAAGC (((.(((....))).))) are 42.8 °C and -28 kcal/mol.
Take GCTATCCGAAAGGACAGC (((.(((....))).))): the Tm in series [1] turned out to be 49 °C. Further, the folding enthalpy in series [2] was -31.7 kcal/mol.
Take GCTATCGAAAGATCAGC ((((((....))).))): the Tm in series [1] was 38.2 °C. Besides, in series [2], the folding enthalpy is -20.6 kcal/mol.
Taken in the same sequence, the figures for GCTATCGAAAGATCGAGC ((((((....)))..))) were 29.7 °C and -10.1 kcal/mol.
In the same order, the values of GCTATCGAAAGATGAGC ((((((....))).))) are 37.4 °C and -27.1 kcal/mol.
Regarding GCTATCGAAAGATTAAGC ((((((....)))..))), in series [1], the Tm turned out to be 34.6 °C. Moreover, the folding enthalpy in series [2] was -17.1 kcal/mol.
In the same order, the values of GCTATCGGAAACAATAGC (((((.(....).))))) are 35.1 °C and -18.3 kcal/mol.
Taken in the same sequence, the figures for GCTATCTCGAAAGAGAGC (((..(((....)))))) were 37.2 °C and -16.7 kcal/mol.
Taken in the same sequence, the figures for GCTATGCGAAAGCAACGC ((..(((....)))..)) were 39.1 °C and -10.5 kcal/mol.
In the case of GCTATGCGAAAGCAATGC ((..(((....)))..)), the Tm in series [1] was found to be 47.7 °C. In addition, the folding enthalpy in series [2] is -16.5 kcal/mol.
In the same order, the values of GCTATGCGAAAGCAGTGC ((..(((....)))..)) are 46.9 °C and -19.1 kcal/mol.
Taken in the same sequence, the figures for GCTATGCGAAAGCGGAGC (((..((....))..))) were 53.6 °C and -26.3 kcal/mol.
Taken in the same sequence, the figures for GCTATGCGAAAGCTCAGC (((..((....))..))) were 36.2 °C and -19.1 kcal/mol.
As for GCTATGCGAAAGCTTAGC ((((.((....)).)))), the Tm in series [1] was found to be 60.8 °C. The folding enthalpy in series [2] is -28.9 kcal/mol.

The record behind these values is the array DNA melting data of Ke et al. (doi:10.1101/2024.01.08.574731).
